Measured values collected from several papers.
Each line is one published result; the experiments were not run side by side. Converted amounts (≈) assume the structure as drawn.

CC(C)Oc1c(NC(=O)c2ccc(NC(=O)[C@H](CC(N)=O)NC(=O)c3ccc(NC(=O)c4ccc(C#N)cn4)cc3)cc2)ccc(C(=O)Nc2ccc(C(=O)O)cc2)c1O
MIC (Proteus mirabilis; microbial growth; DSM4479): 4 mg/L (≈ 4.92 µM)

CCCCCCC/C=C/C(=O)N1C(=O)/C(=C(/C)O)C(=O)C1CCCCN (stereo not shown)
MIC (Proteus mirabilis; microbial growth; ATCC25933): > 200 mg/L

O=C(Nc1ccccc1-c1ccc(F)c(F)c1)c1nccnc1C(F)(F)F
EC50 (Colletotrichum orbiculare; microbial growth): > 100 mg/L

CC(=O)OC[C@@]1(C)[C@H]2CC[C@@H]3CN(C(C)C)[C@@H](C4=CCOC4=O)C[C@H]3[C@]2(C)CC[C@H]1OC(C)=O
inhibition (unidentified human coronavirus; cytopathic effect; MRC5; 25 µM, 72 h): 80%

CCOC(=O)c1cc(C#N)c(=O)n(NS(=O)(=O)c2ccc(C)cc2)c1N
IC50 (Enterovirus B; plaque formation; BGM, B4): 90 mg/L

O=C(O)c1cn(C2CC2)c2cc(N3CCNCC3)c(F)cc2c1=O
MBC (Acinetobacter baumannii; microbial killing, broth dilution): 0.25 mg/L (≈ 0.754 µM)

CCOC(=O)N[C@H](C(=O)N1CCC[C@H]1C(=O)Nc1cccc(C#CC#Cc2cccc(NC(=O)[C@@H]3CCCN3C(=O)[C@@H](NC(=O)OCC)[C@@H](C)CC)c2)c1)[C@H](C)CC
EC50 (Hepatitis C virus; viral replication, inhibitor, luciferase; Huh-5-2, GETYPE1B; 72 h, replicon): 392 nM

Cc1cn([C@H]2C[C@H](N=[N+]=[N-])[C@@H](CO)O2)c(=O)[nH]c1=O
EC90 (Hepatitis C virus; viral replication, inhibitor; Huh-7; replicon): > 10 µM

CCOC(=O)N[C@@H](CC(C)C)C(=O)N1CCC[C@H]1C(=O)Nc1cccc(C#CC#Cc2cccc(NC(=O)[C@@H]3CCCN3C(=O)[C@H](CC(C)C)NC(=O)OCC)c2)c1
EC50 (Hepatitis C virus; viral replication, inhibitor, luciferase; GETYPE4A; replicon): 40.9 nM

Nc1ncnc2c1c([N+](=O)[O-])cn2[C@@H]1C=C(CO)[C@@H](O)[C@H]1O
inhibition (Hepatitis C virus; viral replication, inhibitor, luciferase; Huh7 ET; 20 µM, replicon): 31.5%

CC(=O)OC[C@@]1(C)[C@H]2CC[C@@H]3CN(Cc4ccc(C(C)(C)C)cc4)[C@@H](C4=CCOC4=O)C[C@H]3[C@]2(C)CC[C@H]1OC(C)=O
inhibition (unidentified human coronavirus; cytopathic effect; MRC5; 25 µM, 72 h): 94.1%

COc1nc(OC)c2ncn([C@@H]3O[C@H](CO)[C@@H](F)[C@@H]3F)c2n1
EC50 (Hepatitis C virus; viral replication, inhibitor; Huh-7; replicon): > 10000 nM

N#CC(=Cc1cn(-c2ccccc2)nc1-c1ccccc1)C1=NC(=O)CS1
MBC (Acinetobacter baumannii; microbial killing, broth dilution): 0.5 mg/L (≈ 1.35 µM)

CCCCCCC/C=C/C(=O)N1C(=O)/C(=C(\O)c2ccncc2)C(=O)C1CC(C)C (stereo not shown)
MIC (Proteus mirabilis; microbial growth; ATCC25933): > 200 mg/L

CCOC(=O)c1c(N)csc1-c1cn(-c2ccccc2)nc1-c1ccc(C)cc1
inhibition zone (Acinetobacter baumannii; microbial growth, well diffusion; 100000 µg/mL): 29 mm

Nc1nc(Cl)c2ncn([C@@H]3O[C@H](CO)[C@@H](F)[C@@H]3F)c2n1
EC50 (Hepatitis C virus; viral replication, inhibitor; Huh-7; replicon): > 10000 nM

CC(C)[C@H](NC(=O)OCc1ccccc1)C(=O)N1CCC[C@H]1C(=O)Nc1cccc(C#CC#Cc2cccc(NC(=O)[C@@H]3CCCN3C(=O)[C@@H](NC(=O)OCc3ccccc3)C(C)C)c2)c1
EC50 (Hepatitis C virus; viral replication, inhibitor, luciferase; Huh-5-2, GETYPE1B; 72 h, replicon): > 10000 nM

C[C@@]12COCO[C@@H]1CC[C@]1(C)[C@@H]2CC[C@@H]2CN(Cc3ccccc3)[C@@H](C3=CCOC3=O)C[C@H]21
inhibition (unidentified human coronavirus; cytopathic effect; MRC5; 25 µM, 72 h): 9.5%

CO[C@@H](C(N)=O)[C@H](NC(=O)c1ccc(NC(=O)c2ccc(C#N)cc2)cc1)C(=O)Nc1ccc(C(=O)Nc2ccc(C(=O)Nc3ccc(C(=O)O)cc3)c(O)c2OC(C)C)cc1
MIC (Proteus mirabilis; microbial growth; DSM4479): 4 mg/L (≈ 4.75 µM)

O=[N+]([O-])c1ccc(O)c2ncccc12
IC50 (Acinetobacter baumannii; microbial growth; 19606): 0.56 µM

Nc1nc(N)c2ncn([C@H]3O[C@H](CO)[C@@H](F)[C@@H]3F)c2n1
EC90 (Hepatitis C virus; viral replication, inhibitor; Huh-7; replicon): > 10 µM

CC1(C)OC[C@@]2(C)[C@H]3CC[C@@H]4CN(Cc5cccs5)[C@@H](C5=CCOC5=O)C[C@H]4[C@]3(C)CC[C@H]2O1
inhibition (unidentified human coronavirus; cytopathic effect; MRC5; 25 µM, 72 h): 38.4%

Cc1c(NN=C2SC(C(C#N)=Cc3ccccc3)=NC2=O)c(=O)n(-c2ccccc2)n1C
inhibition zone (Acinetobacter baumannii; microbial growth, well diffusion; 100000 µg/mL): 16 mm

CCCCCCC/C=C/C(=O)N1CC(=O)/C(=C(\C)O)C1=O
MIC (Proteus mirabilis; microbial growth; ATCC25933): > 200 mg/L

Cc1ccc(S(=O)(=O)Nc2nc(N)c(-c3nc4ccccc4s3)c(-c3ccc(Cl)cc3)n2)cc1
IC50 (Enterovirus B; plaque formation; BGM, B4): 74 mg/L

COc1cc(O)c(CC=C(C)C)c(O)c1C(=O)/C=C/c1ccc(O)cc1
IC50 (Leishmania tarentolae; parasite growth, resazurin; 48 h, promastigote): 0.78 µM

CCOC(=O)N[C@@H](C(=O)N1CCC[C@H]1C(=O)Nc1ccc(C#CC#Cc2ccc(NC(=O)[C@@H]3CCCN3C(=O)[C@H](NC(=O)OCC)C(C)C)cc2)cc1)C(C)C
EC50 (Hepatitis C virus; viral replication, inhibitor, luciferase; Huh-5-2, GETYPE1B; 72 h, replicon): 267 nM

CCCCC(=O)N1C(=O)/C(=C(/C)O)C(=O)C1CC(C)C (stereo not shown)
MIC (Proteus mirabilis; microbial growth; ATCC25933): > 200 mg/L

Cc1c(NN=C2SC(CC#N)=NC2=O)c(=O)n(-c2ccccc2)n1C
inhibition zone (Acinetobacter baumannii; microbial growth, well diffusion; 100000 µg/mL): 15 mm

COC(=O)N[C@H](C(=O)N1CCC[C@H]1c1ncc(-c2ccc(-c3ccc(-c4cnc([C@@H]5CCCN5C(=O)[C@@H](NC(=O)OC)C(C)C)[nH]4)cc3)cc2)[nH]1)C(C)C
EC50 (Hepatitis C virus; viral replication, inhibitor; HeLa, GETYPE2A; replicon): 0.0037 nM

COc1nc(Cl)nc2c1ncn2[C@@H]1O[C@H](CO)[C@@H](F)[C@@H]1F
EC50 (Hepatitis C virus; viral replication, inhibitor; Huh-7; replicon): > 10000 nM

NC(=O)c1ncn([C@@H]2O[C@H](CO)[C@@H](O)[C@H]2O)n1
IC50 (Enterovirus B; cytopathic effect; Vero, B3 CVB3): 1580 µM

COC(=O)N[C@H](C(=O)N1CCC[C@H]1C(=O)Nc1cccc(C#CC#Cc2cccc(NC(=O)[C@@H]3CCCN3C(=O)[C@@H](NC(=O)OC)C(C)C)c2)c1)C(C)C
EC50 (Hepatitis C virus; viral replication, inhibitor, luciferase; Huh-5-2, GETYPE1B; 72 h, replicon): 0.121 nM

CCOC(=O)C=c1[nH]c(=O)c(=Cc2cn(-c3ccccc3)nc2-c2ccc(C)cc2)s1
inhibition zone (Acinetobacter baumannii; microbial growth, well diffusion; 100000 µg/mL): 11 mm

O=C(CNc1nc(NS(=O)(=O)c2ccccc2)ncc1-c1nc2ccccc2s1)c1ccc(Cl)cc1
IC50 (Enterovirus B; plaque formation; BGM, B4): 92 mg/L

CCOC(=O)N[C@@H](C(=O)N1CCC[C@@H]1C(=O)Nc1cccc(C#CC#Cc2cccc(NC(=O)[C@H]3CCCN3C(=O)[C@H](NC(=O)OCC)C(C)C)c2)c1)C(C)C
EC50 (Hepatitis C virus; viral replication, inhibitor, luciferase; Huh-5-2, GETYPE1B; 72 h, replicon): > 10000 nM

CC1(C)OC[C@@]2(C)[C@H]3CC[C@@H]4CN(Cc5ccc(C(F)(F)F)cc5)[C@@H](C5=CCOC5=O)C[C@H]4[C@]3(C)CC[C@H]2O1
inhibition (unidentified human coronavirus; cytopathic effect; MRC5; 25 µM, 72 h): 88.3%

[N-]=[N+]=Nc1nc(N=[N+]=[N-])c2ncn([C@@H]3O[C@H](COC(=O)c4ccccc4)[C@@H](F)[C@@H]3F)c2n1
EC90 (Hepatitis C virus; viral replication, inhibitor; Huh-7; replicon): > 10 µM

CC(=O)OC[C@@]1(C)[C@H]2CC[C@@H]3CN(Cc4ccc(O)cc4)[C@@H](C4=CCOC4=O)C[C@H]3[C@]2(C)CC[C@H]1OC(C)=O
inhibition (unidentified human coronavirus; cytopathic effect; MRC5; 25 µM, 72 h): 50.4%

CCCCOC(=O)N[C@H](C(=O)N1CCC[C@H]1C(=O)Nc1ccc(C#CC#Cc2ccc(NC(=O)[C@@H]3CCCN3C(=O)[C@@H](NC(=O)OCCCC)C(C)C)cc2)cc1)C(C)C
EC50 (Hepatitis C virus; viral replication, inhibitor, luciferase; Huh-5-2, GETYPE1B; 72 h, replicon): 919 nM

COc1ccc(CN2C[C@H]3CC[C@@H]4[C@](C)(COC(C)=O)[C@H](OC(C)=O)CC[C@@]4(C)[C@@H]3C[C@@H]2C2=CCOC2=O)cc1
inhibition (unidentified human coronavirus; cytopathic effect; MRC5; 25 µM, 72 h): 5.1%

Cc1ccc(S(=O)(=O)Nc2nc(N)c(-c3nc4ccccc4s3)c(-c3ccc(F)cc3)n2)cc1
IC50 (Enterovirus B; plaque formation; BGM, B4): 82 mg/L

O=C(OC[C@H]1O[C@H](n2cnc3c(Cl)nc(Cl)nc32)[C@@H](F)[C@@H]1F)c1ccccc1
EC90 (Hepatitis C virus; viral replication, inhibitor; Huh-7; replicon): < 10 µM

CCCCCCC/C=C/C(=O)N1C(=O)/C(=C(/C)O)C(=O)C1CCC(=O)O (stereo not shown)
MIC (Proteus mirabilis; microbial growth; ATCC25933): > 200 mg/L

COC(=O)N[C@H](CC(C)C)C(=O)N1CCC[C@H]1C(=O)Nc1cccc(C#CC#Cc2cccc(NC(=O)[C@@H]3CCCN3C(=O)[C@@H](CC(C)C)NC(=O)OC)c2)c1
EC50 (Hepatitis C virus; viral replication, inhibitor, luciferase; GETYPE4A; replicon): 18.6 nM

C[C@]1(CO)[C@H]2CC[C@@H]3CN(Cc4ccco4)[C@@H](C4=CCOC4=O)C[C@H]3[C@]2(C)CC[C@H]1O
inhibition (unidentified human coronavirus; cytopathic effect; MRC5; 25 µM, 72 h): -7.7%
